# Measured values from paper PMC9719863 (Molecular Metabolism, 2022).
# *1 amine or outer side, *2 acyl side, *3 side chain or, on linkers, in order; H or OH if unused. Where a SMILES comes first, the peptide text is derived from it. Side-chain parts run from the residue outwards. The star is where a group is joined. γGlu = O=C(O)[C@H](CCC(=O)[*:2])N[*:1]; Palmitoyl = CCCCCCCCCCCCCCCC(=O)*
# Legend:
# hGIPR = target: T1, hGIPR (Homo sapiens, UniProt P48546); test: cAMP CRE-luciferase assay in BHK cells expressing GIPR; type: cell-based; details: agonist mode, without native ligand
# T1 sequence (P48546 22-466): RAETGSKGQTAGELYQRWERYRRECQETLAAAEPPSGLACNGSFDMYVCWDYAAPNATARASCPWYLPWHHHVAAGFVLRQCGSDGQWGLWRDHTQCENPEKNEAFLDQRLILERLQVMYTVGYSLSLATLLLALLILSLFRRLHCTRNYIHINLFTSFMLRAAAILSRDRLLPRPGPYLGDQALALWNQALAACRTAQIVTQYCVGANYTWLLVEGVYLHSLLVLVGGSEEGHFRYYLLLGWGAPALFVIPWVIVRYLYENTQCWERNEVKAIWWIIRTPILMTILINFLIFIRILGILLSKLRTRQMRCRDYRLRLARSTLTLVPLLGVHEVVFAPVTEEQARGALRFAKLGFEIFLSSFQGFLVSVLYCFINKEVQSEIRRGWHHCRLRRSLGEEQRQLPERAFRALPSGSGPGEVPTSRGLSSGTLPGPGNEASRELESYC
# mGLP-1R = target: T2, mGLP-1R (Mus musculus, UniProt O35659); test: cAMP CRE-luciferase assay in BHK cells expressing GLP-1R; type: cell-based; details: antagonist mode, compared with hGLP-1R
# T2 sequence (O35659 22-463): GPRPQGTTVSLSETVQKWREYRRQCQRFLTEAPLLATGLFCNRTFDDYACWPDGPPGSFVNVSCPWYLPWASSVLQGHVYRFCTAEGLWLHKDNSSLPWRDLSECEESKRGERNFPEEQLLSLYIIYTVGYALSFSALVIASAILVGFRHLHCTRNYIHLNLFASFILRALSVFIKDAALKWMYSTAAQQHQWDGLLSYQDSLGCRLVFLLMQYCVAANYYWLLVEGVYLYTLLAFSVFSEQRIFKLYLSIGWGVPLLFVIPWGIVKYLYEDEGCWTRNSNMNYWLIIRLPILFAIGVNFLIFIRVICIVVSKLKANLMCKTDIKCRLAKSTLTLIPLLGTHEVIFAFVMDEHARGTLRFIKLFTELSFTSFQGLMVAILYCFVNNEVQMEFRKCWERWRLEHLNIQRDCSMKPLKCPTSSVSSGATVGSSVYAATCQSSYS
# Method in brief: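 Stably transfected BHK cells with receptor and CRE-firefly luciferase reporter, 5,000 cells/well, incubated overnight and washed in DPBS. Exposed 3 h at 37 °C to a 12-point serial dilution of test compound with EC80 native ligand, in DMEM (no phenol red) with 10 mM HEPES, 1% ovalbumin, 0.1% Pluronic F-68.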
# hGcgR = hGcgR (Homo sapiens, UniProt P47871); test: cAMP CRE-luciferase assay in BHK cells expressing glucagon receptor; type: cell-based
# Chain of hGcgR (P47871 26-477): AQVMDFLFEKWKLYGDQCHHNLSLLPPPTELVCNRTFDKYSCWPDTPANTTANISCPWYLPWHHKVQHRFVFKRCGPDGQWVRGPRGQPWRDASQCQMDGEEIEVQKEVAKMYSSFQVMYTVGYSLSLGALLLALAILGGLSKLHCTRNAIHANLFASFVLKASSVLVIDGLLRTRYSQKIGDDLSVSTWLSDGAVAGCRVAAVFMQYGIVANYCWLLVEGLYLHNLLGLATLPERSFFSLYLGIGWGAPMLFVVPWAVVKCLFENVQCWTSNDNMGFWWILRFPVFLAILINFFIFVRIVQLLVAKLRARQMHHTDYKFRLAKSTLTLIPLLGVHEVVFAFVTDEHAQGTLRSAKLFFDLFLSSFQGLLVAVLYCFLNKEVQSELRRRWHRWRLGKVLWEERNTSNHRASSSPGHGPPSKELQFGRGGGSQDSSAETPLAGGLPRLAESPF
# Method in brief: (§1)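 Stably transfected BHK cells carried receptor plus CRE-firefly luciferase reporter, seeded 5,000/well overnight, then DPBS-washed. 12-point dilutions in DMEM (no phenol red), 10 mM HEPES, 1% ovalbumin, 0.1% Pluronic F-68, ± EC80 native ligand (antagonist mode), 3 h, 37 °C. Luminescence read after SteadyLite, 30 min RT. EC50/IC50 by nonlinear regression of log concentration vs response; duplicate experiment.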
# DIO mice [1] = test: Oral glucose tolerance test; type: in vivo, mouse; details: high dose (1500 nmol/kg) SC prior to oral gavage of glucose 2.5 g/kg, n = 8 per group
# Method in brief: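 DIO male C57BL/6J mice (58% fat, high-sugar diet ≥16 weeks), fasted 6 h with water available. Antagonist injected 2 h before oral gavage of 2.5 g/kg glucose (20% solution). Tail-vein blood glucose measured from baseline; glucose integrated AUC derived.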
# DIO mice [2] = test: Intraperitoneal glucose tolerance test; type: in vivo, mouse; details: IPGTT (Figure 6C,D) and oral glucose tolerance test (Supplemental figure 3)
# Method in brief: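 Male C57BL/6J mice on 58% fat, high-sugar diet for ≥16 weeks, fasted 6 h. Antagonist (500 or 1500 nmol/kg) injected 2 h before glucose; semaglutide 2 nmol/kg injected 1 h before. Glucose 2.5 g/kg (20% solution) given i.p. or by oral gavage. Tail-vein glucose measured from baseline.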
# mGcgR = mGcgR (Mus musculus, UniProt Q61606); test: cAMP CRE-luciferase assay in BHK cells expressing glucagon receptor; type: cell-based
# Chain of mGcgR (Q61606 27-485): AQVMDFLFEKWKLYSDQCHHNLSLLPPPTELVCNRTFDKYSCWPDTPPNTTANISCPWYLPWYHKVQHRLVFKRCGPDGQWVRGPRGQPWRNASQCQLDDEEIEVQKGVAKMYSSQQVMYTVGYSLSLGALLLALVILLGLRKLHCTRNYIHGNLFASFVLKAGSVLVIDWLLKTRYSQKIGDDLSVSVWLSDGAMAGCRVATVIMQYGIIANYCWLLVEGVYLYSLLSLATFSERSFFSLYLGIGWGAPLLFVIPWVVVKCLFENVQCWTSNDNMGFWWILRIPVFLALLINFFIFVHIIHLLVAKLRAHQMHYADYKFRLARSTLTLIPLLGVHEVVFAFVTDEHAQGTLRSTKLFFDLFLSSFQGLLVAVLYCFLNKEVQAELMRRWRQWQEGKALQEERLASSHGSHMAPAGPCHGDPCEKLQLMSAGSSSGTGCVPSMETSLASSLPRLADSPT
# Method in brief: as §1
# DIO male C57BL/6 J mice = test: Chronic once-daily dosing study on body weight in DIO mice; type: in vivo, mouse; details: for Percent change in body weight: 27-28 d, n = 8
# Method in brief: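 DIO male C57BL/6J mice (58% fat, high-sugar diet, ~12 weeks; >55 g) housed 4/cage at 22 °C on a 12 h light–dark cycle. Groups of n = 8 were normalized for body weight. Test compound was given SC once daily in the light cycle for 28 days, in pH 7.4 vehicle (0.05% polysorbate-80, 50 mM sodium phosphate, 70 mM NaCl). Body weight was taken every other day before dosing, as % change from initial.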
# hGLP-1R = hGLP-1R (Homo sapiens, UniProt P43220); test: cAMP CRE-luciferase assay in BHK cells expressing GLP-1R; type: cell-based
# Chain of hGLP-1R (P43220 24-463): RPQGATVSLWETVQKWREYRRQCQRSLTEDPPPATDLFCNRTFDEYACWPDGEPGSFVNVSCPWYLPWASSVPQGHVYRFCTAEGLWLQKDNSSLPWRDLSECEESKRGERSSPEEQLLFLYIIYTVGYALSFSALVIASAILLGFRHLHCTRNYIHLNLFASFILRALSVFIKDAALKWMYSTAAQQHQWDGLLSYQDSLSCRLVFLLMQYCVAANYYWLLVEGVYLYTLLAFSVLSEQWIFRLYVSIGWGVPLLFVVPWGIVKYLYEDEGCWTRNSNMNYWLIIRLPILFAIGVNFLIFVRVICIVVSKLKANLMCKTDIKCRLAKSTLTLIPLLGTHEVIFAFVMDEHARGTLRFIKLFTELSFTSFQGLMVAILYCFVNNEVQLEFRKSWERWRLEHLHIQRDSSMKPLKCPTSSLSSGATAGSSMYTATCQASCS
# Method in brief: as §1
# intact human islets = test: Human islet perifusion, insulin secretion; type: cell-based; details: islets from two human donors, 7 1 uM, 4 technical replicates per donor
# Method in brief: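 Islets from human donors (purity ≥80%) recovered overnight in RPMI with 6.7 mM glucose and 10% FBS, then used within 4 days. 75 handpicked islets per chamber in KRPH buffer (2.7 mM glucose, pH 7.4). Equilibrated 48 min (1% then 0.1% BSA), then perifused in intervals with 1 uM antagonist in KRPH + 0.1% BSA. Insulin measured by Lumit immunoassay.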
# mGIPR = target: T3, mGIPR (Mus musculus, UniProt Q0P543); test: cAMP CRE-luciferase assay in BHK cells expressing GIPR; type: cell-based
# T3 sequence (Q0P543 19-460): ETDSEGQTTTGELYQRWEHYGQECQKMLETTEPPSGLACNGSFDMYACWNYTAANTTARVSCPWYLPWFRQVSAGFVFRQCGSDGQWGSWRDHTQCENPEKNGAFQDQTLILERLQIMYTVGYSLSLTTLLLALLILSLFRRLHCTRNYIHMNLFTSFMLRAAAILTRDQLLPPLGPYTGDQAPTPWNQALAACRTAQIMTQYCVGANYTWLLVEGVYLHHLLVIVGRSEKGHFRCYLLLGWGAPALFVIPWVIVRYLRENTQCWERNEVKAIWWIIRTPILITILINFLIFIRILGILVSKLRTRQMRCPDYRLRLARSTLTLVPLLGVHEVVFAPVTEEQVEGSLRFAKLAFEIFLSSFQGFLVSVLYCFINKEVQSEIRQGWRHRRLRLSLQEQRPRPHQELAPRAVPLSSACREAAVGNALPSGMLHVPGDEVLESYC
# Pharmacokinetic = type: in vivo; details: male, C57BL/6 J, mouse, plasma, sc, 500 nmol/kg
# Method in brief: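 Male C57BL/6J mice fed 58% fat, high-sugar diet ≥16 weeks (61–74 g) received one SC dose of 500 nmol/kg, n = 4. Plasma sampled 5 min to 72 h, methanol-precipitated (14-fold), centrifuged, diluted 3-fold in 0.1% formic acid, and quantified by LC-MS selected ion monitoring against plasma standards (0.5–4000 nM). Parameters derived noncompartmentally with sparse sampling.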
# DIO mice [3] = details: with the GLP-1R agonist liraglutide; cited from earlier work
compound,measurement,setting,value
"CCCCCCCCCCCCCCCC(=O)N[C@@H](CCC(=O)NCCCC[C@H](NC(=O)[C@H](Cc1ccc(O)cc1)NC(=O)[C@H](CC(=O)O)NC(=O)[C@H](CO)NC(=O)[C@@H](NC(=O)[C@H](Cc1ccccc1)NC(=O)[C@@H](NC(C)=O)[C@@H](C)O)[C@@H](C)CC)C(=O)N[C@H](C(=O)N[C@@H](C)C(=O)N[C@@H](CC(C)C)C(=O)N[C@@H](CC(=O)O)C(=O)N[C@@H](CCCCN)C(=O)N[C@H](C(=O)N[C@@H](CCCNC(=N)N)C(=O)N[C@@H](CCC(N)=O)C(=O)N[C@@H](CCC(N)=O)C(=O)N[C@@H](CCC(=O)O)C(=O)N[C@@H](Cc1ccccc1)C(=O)N[C@H](C(=O)N[C@@H](CC(N)=O)C(=O)N[C@@H](Cc1c[nH]c2ccccc12)C(=O)N[C@@H](CC(C)C)C(=O)N[C@@H](CC(C)C)C(=O)N[C@@H](C)C(=O)N[C@@H](CCC(N)=O)C(=O)N[C@@H](CCCCN)C(=O)NCC(=O)O)C(C)C)[C@@H](C)CC)[C@@H](C)CC)C(=O)O [Peptide 7, [Nα-Ac, L14, R18, E21] hGIP(5–31)-K11 (γE-C16)]",Agonism at the hGIPR (cAMP production by peptide alone),hGIPR,negligible cAMP production as agonists
same,Antagonism at mGLP-1R,mGLP-1R,less antagonism at the mGLP-1R relative to hGLP-1R
same,EC50,hGcgR,> 12 µM
same,Glucose control in OGTT (endogenous incretin action),DIO mice [1],worsened glucose control
same,Effect on semaglutide mediated reductions in blood glucose,DIO mice [2],did not affect semaglutide mediated reductions in blood glucose
same,EC50,mGcgR,> 7 µM
same,Antagonism at mGcgR,mGcgR; antagonist mode vs glucagon,no antagonism
same,"Glucose iAUC in IPGTT on day 26, high dose","DIO male C57BL/6 J mice; 7 alone 1500 nmol/kg/d, 24 h after compound injection",numeric but insignificant lowering of glucose iAUC
same,Percent change in body weight,DIO male C57BL/6 J mice; 7 at 500 nmol/kg/d SC once daily,+2.57%
same,Percent change in body weight,DIO male C57BL/6 J mice; 7 at 1500 nmol/kg/d SC once daily,−2.88%
same,Fasted insulin,"DIO male C57BL/6 J mice; 6 h fast on day 27 of treatment, plasma",did not modify reduction in fasting insulin levels seen with semaglutide treatment
same,Glucose control in IPGTT on day 26,"DIO male C57BL/6 J mice; 24 h after compound injection, semaglutide 2 nmol/kg/d, semaglutide plus 7, 7 alone 500 nmol/kg/d",significantly improved glucose control compared to controls
same,Agonism at hGLP-1R (maximal),"hGLP-1R; agonist mode, Figure 3C",≤ 20%
same,"% inhibition of native GLP-1 action, hGLP-1R",hGLP-1R; antagonist mode,68%
same,Insulin secretion in response to GIPR antagonist alone (high glucose),intact human islets,"modest and transient, statistically insignificant rise in insulin secretion"
same,Agonism at the mGIPR (cAMP production by peptide alone),"mGIPR; agonist mode, without native ligand",negligible cAMP production as agonists
same,half-life,Pharmacokinetic,8.45 h
"CCCCCCCCCCCCCCCC(=O)N[C@@H](CCC(=O)N[C@@H](CCC(=O)NCCCC[C@H](NC(=O)[C@H](CC(=O)O)NC(=O)[C@H](CO)NC(=O)[C@@H](NC(=O)[C@H](Cc1ccccc1)NC(=O)[C@@H](NC(C)=O)[C@@H](C)O)[C@@H](C)CC)C(=O)N[C@@H](CO)C(=O)N[C@H](C(=O)N[C@@H](C)C(=O)N[C@@H](CC(C)C)C(=O)N[C@@H](CC(=O)O)C(=O)N[C@@H](CCCCN)C(=O)N[C@H](C(=O)N[C@@H](CCCNC(=N)N)C(=O)N[C@@H](CCC(N)=O)C(=O)N[C@@H](CCC(N)=O)C(=O)N[C@@H](CCC(=O)O)C(=O)N[C@@H](Cc1ccccc1)C(=O)N[C@H](C(=O)N[C@@H](CC(N)=O)C(=O)N[C@@H](Cc1c[nH]c2ccccc12)C(=O)N[C@@H](CC(C)C)C(=O)N[C@@H](CC(C)C)C(=O)N[C@@H](C)C(=O)N[C@@H](CCC(N)=O)C(=O)N[C@@H](CCCCN)C(=O)NCC(=O)N[C@@H](CCCCN)C(=O)N[C@@H](CCCCN)C(=O)N[C@@H](CC(N)=O)C(=O)N[C@@H](CC(=O)O)C(=O)N[C@@H](Cc1c[nH]c2ccccc12)C(=O)N[C@@H](CCCCN)C(=O)N[C@@H](Cc1c[nH]cn1)C(=O)N[C@@H](CC(N)=O)C(=O)N[C@H](C(=O)N[C@H](C(=O)N[C@@H](CCC(N)=O)C(N)=O)[C@@H](C)O)[C@@H](C)CC)C(C)C)[C@@H](C)CC)[C@@H](C)CC)C(=O)O)C(=O)O [Peptide 13, [N^α-Ac, L14, R18, E21] hGIP(5–42)-K10 (γEγE-C16)] (Ac-TFISDK([γGlu-γGlu-Palmitoyl])SIALDKIRQQEFVNWLLAQKGKKNDWKHNITQ-NH2)",Weight loss when co-administrated with liraglutide,DIO mice [3],did not improve weight loss
same,Fold less potent at mGIPR than 7 in vitro,mGIPR; 13 compared with 7,~5 fold
same,AUC,Pharmacokinetic,21.1 µM·h
same,half-life,Pharmacokinetic,1.12 h
